Measurements published in ChEMBL document CHEMBL4130618, “Paralithocins, Antimicrobial Peptides with Unusual Disulfide Connectivity from the Red King Crab, Paralithodes camtschaticus” (2018).
≈ marks a conversion by molar mass, not a printed value.

Legend:
Assay type in all cases: functional
Yersinia ruckeri = test: Antibacterial activity against Yersinia ruckeri CCUG 14190 measured after 72 hrs; details: CCUG 14190, 72 h
Outline: (§1)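 Marine strains were grown in Mueller Hinton broth. Peptide in 2-fold dilutions in double-distilled water (1.6–100 μM, up to 200 μM for selected marine strains), 50 μL plus an equal volume of growing bacteria at 5 × 10^3 cells/well, 72 h at 12 °C. OD was monitored. MIC is the lowest concentration giving OD <50% of the water growth control.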

Carnobacterium funditum = test: Antibacterial activity against Carnobacterium funditum CCUG 34644 measured after 72 hrs; details: CCUG 34644, 72 h
Outline: (§2)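 Carnobacteria were grown in modified tryptic soy broth with 5% glucose and 2% NaCl. 2-fold peptide dilutions in double-distilled water (1.6–100 μM, up to 200 μM for selected marine strains), 50 μL mixed 1:1 with growing cells (5 × 10^3/well), incubated 72 h at 12 °C. MIC is the lowest concentration with OD below 50% of the water growth control.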

Escherichia coli = test: Antibacterial activity against Escherichia coli ATCC 25922 measured after 24 hrs; details: ATCC 25922, 24 h
Outline: (§3)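 Purified native peptide in 2-fold serial dilutions in double-distilled water (1.6–100 μM). 50 μL was mixed with an equal volume of actively growing bacteria (5 × 10^3 cells/well) in Mueller Hinton broth and incubated 24 h at 37 °C. Growth was followed by OD. MIC is the lowest concentration giving OD <50% of the water growth control, read at control OD ≈0.3.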

[1] = test system: Carnobacterium maltaromaticum; test: Antibacterial activity against Carnobacterium maltaromaticum CCUG 34645 measured after 72 hrs; details: CCUG 34645, 72 h; outline: as §2
Staphylococcus aureus = test: Antibacterial activity against Staphylococcus aureus ATCC 9144 measured after 24 hrs; details: ATCC 9144, 24 h; outline: as §3
Vibrio anguillarum = test: Antibacterial activity against Listonella anguillarum AL104 measured after 72 hrs; details: AL104, 72 h; outline: as §1
Carnobacterium mobile = test: Antibacterial activity against Carnobacterium mobile measured after 72 hrs; outline: as §2
Aeromonas salmonicida = test: Antibacterial activity against Aeromonas salmonicida AL2020 measured after 72 hrs; details: AL2020, 72 h; outline: as §1
[2] = test system: Corynebacterium glutamicum; test: Antibacterial activity against Corynebacterium glutamicum ATCC 13032 measured after 24 hrs; details: ATCC 13032, 24 h; outline: as §3
Carnobacterium divergens = test: Antibacterial activity against Carnobacterium divergens measured after 72 hrs; outline: as §2
Pseudomonas aeruginosa = test: Antibacterial activity against Pseudomonas aeruginosa […] measured after 24 hrs; outline: as §3

## CC[C@H](C)[C@@H]1NC(=O)[C@H](CO)NC(=O)[C@H](CO)NC(=O)[C@@H](NC(=O)[C@H](CO)NC(=O)[C@@H]2CCCN2C(=O)[C@H](CCC(N)=O)NC(=O)[C@H](CCC(N)=O)NC(=O)[C@@H](N)Cc2c[nH]c3ccccc23)CSSC[C@@H](C(=O)N[C@@H](CCCNC(=N)N)C(=O)N[C@@H](CCCNC(=N)N)C(=O)NCC(=O)N2CCC[C@H]2C(=O)N[C@H](C(=O)N[C@@H](Cc2ccc(O)cc2)C(=O)O)[C@@H](C)CC)NC(=O)[C@H](CO)NC(=O)[C@H](C)NC(=O)[C@@H]2CSSC[C@H]3NC(=O)[C@H](C)NC(=O)[C@H](CO)NC(=O)[C@H](CCCCN)NC(=O)CNC(=O)[C@@H]4CSSC[C@H](NC(=O)[C@H](CCCNC(=N)N)NC(=O)CNC(=O)[C@H](CO)NC(=O)[C@H](Cc5ccc(O)cc5)NC(=O)[C@H](CO)NC(=O)[C@H]([C@@H](C)CC)NC3=O)C(=O)NCC(=O)N[C@@H](CSSC[C@H](NC1=O)C(=O)N[C@@H](CC(=O)O)C(=O)N[C@@H](Cc1ccc(O)cc1)C(=O)N[C@@H](CO)C(=O)N4)C(=O)N2
Yersinia ruckeri
  MIC: > 100 µM
Carnobacterium funditum
  MIC: 200 µM (≈ 816 µg/mL)
Escherichia coli
  MIC: > 100 µM
[1]
  MIC: 200 µM (≈ 816 µg/mL)
Staphylococcus aureus
  MIC: > 100 µM
Vibrio anguillarum
  MIC: > 100 µM
Carnobacterium mobile
  MIC: 100 µM (≈ 408 µg/mL)
Aeromonas salmonicida
  MIC: 200 µM (≈ 816 µg/mL)
[2]
  MIC: 50 µM (≈ 204 µg/mL)
Carnobacterium divergens
  MIC: 200 µM (≈ 816 µg/mL)
Pseudomonas aeruginosa
  MIC: > 100 µM

## H-SWLSKTAKKLENSAKKRISEGIAIAIQGGPR-OH
Yersinia ruckeri
  MIC: 0.8 µM
Carnobacterium funditum
  MIC: 25 µM
Escherichia coli
  MIC: 1.6 µM
[1]
  MIC: 50 µM
Staphylococcus aureus
  MIC: 100 µM
Vibrio anguillarum
  MIC: 1.6 µM
Carnobacterium mobile
  MIC: 6.3 µM
Aeromonas salmonicida
  MIC: 3.1 µM
[2]
  MIC: 1.6 µM
Carnobacterium divergens
  MIC: 25 µM
Pseudomonas aeruginosa
  MIC: 1.6 µM
